# Published values gathered from unrelated publications.
# Protocols differ between the studies behind these lines.
# Target: Voltage-gated inwardly rectifying potassium channel KCNH2 (KCNH2, Homo sapiens, UniProt Q12809)
SMILES,assay,system,setting,IC50
FC(F)(F)CN1CC(n2cc(Oc3ccn4nc(Cl)cc4n3)cn2)C1,"ion current, inhibitor, patch clamp",,,> 30 µM
Cc1ccc(OCC(=O)N[C@@H](Cc2c[nH]c3ccccc23)C(=O)OC(C)C)cc1,"ion current, inhibitor, patch clamp",HEK293,,> 50 µM
N=C(CC(O)c1cc2c(F)cc(F)cc2c2cc(C(F)(F)F)ccc12)Nc1ccc(Br)cc1 (centres unmarked),"ligand displacement, FP",,,1.95 µM
NC/C(=C\F)COc1cccc(Cn2c(=S)[nH]c(=O)c3[nH]cnc32)c1,"ion current, inhibitor",,,> 100 µM
C=CCn1c(=O)c2cnc(Nc3ccc(N4CCN(C)CC4)cc3)nc2n1-c1ccc2c(n1)[C@@](O)(CC)CC2,"ion current, inhibitor",,,> 30 µM
Cc1ccc2c(c1)C(=O)[C@]1(O)CCN(c3ccc4nc(C)ccc4c3)C1=N2,"ion current, inhibitor",,,5.4 µM
CCOC(=O)C1=C(CN2CCC[C@@H]2C(=O)Nc2ccc(B(O)O)cc2)NC(c2nccs2)=N[C@H]1c1ccc(F)cc1Br,"ion current, inhibitor, patch clamp",HEK293,pH 7.4,6.54 µM
CC(C)(C)c1sc2ncnc(Oc3c(F)cccc3OC(F)(F)F)c2c1-c1ccc(Cl)cc1,"ion current, inhibitor, patch clamp",,,~28 µM
